According to ChEMBL document CHEMBL2062460, “Disubstituted thiourea derivatives and their activity on CNS: synthesis and biological evaluation” (Eur J Med Chem, 2012):
Converted amounts (≈) assume the structure as drawn.

What was measured:
[1] = system: Staphylococcus aureus; experiment: Antibacterial activity against Staphylococcus aureus NCTC 4163 after 18 hrs by twofold serial agar dilution technique; format: functional; details: NCTC 4163, 18 h
Outline: (§1)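 Twofold serial agar dilution on Mueller–Hinton II agar, following CLSI guidelines. Compounds were dissolved in methanol or DMSO and tested at final agar concentrations of 3.125–400 µg/mL. Final inoculum was 10^4 CFU/mL.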

[2] = system: Staphylococcus aureus; experiment: Antibacterial activity against Staphylococcus aureus ATCC 25923 after 18 hrs by twofold serial agar dilution technique; format: functional; details: ATCC 25923, 18 h; outline: as §1
[3] = system: Staphylococcus aureus; experiment: Antibacterial activity against Staphylococcus aureus ATCC 6538 after 18 hrs by twofold serial agar dilution technique; format: functional; details: ATCC 6538, 18 h; outline: as §1
[4] = system: Staphylococcus aureus; experiment: Antibacterial activity against Staphylococcus aureus ATCC 29213 after 18 hrs by twofold serial agar dilution technique; format: functional; details: ATCC 29213, 18 h; outline: as §1
[5] = system: Staphylococcus epidermidis; experiment: Antibacterial activity against Staphylococcus epidermidis ATCC 12228 after 18 hrs by twofold serial agar dilution technique; format: functional; details: ATCC 12228, 18 h; outline: as §1
[6] = system: Bacillus subtilis; experiment: Antibacterial activity against Bacillus subtilis ATCC 6633 after 18 hrs by twofold serial agar dilution technique; format: functional; details: ATCC 6633, 18 h
[7] = system: Bacillus cereus; experiment: Antibacterial activity against Bacillus cereus ATCC 11778 after 18 hrs by twofold serial agar dilution technique; format: functional; details: ATCC 11778, 18 h
[8] = system: Enterococcus hirae; experiment: Antibacterial activity against Enterococcus hirae ATCC 10541 after 18 hrs by twofold serial agar dilution technique; format: functional; details: ATCC 10541, 18 h
[9] = system: Micrococcus luteus; experiment: Antibacterial activity against Micrococcus luteus ATCC 9341 after 18 hrs by twofold serial agar dilution technique; format: functional; details: ATCC 9341, 18 h
[10] = system: Micrococcus luteus; experiment: Antibacterial activity against Micrococcus luteus ATCC 10240 after 18 hrs by twofold serial agar dilution technique; format: functional; details: ATCC 10240, 18 h
[11] = Cytotoxicity against human MT4 cells after 96 hrs by MTT assay; format: cell-based
[12] = system: CCRF-CEM; experiment: Cytotoxicity against human CCRF-CEM cells after 96 hrs by MTT assay; format: functional
Outline: (§2)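 Haematological tumour lines were seeded at 1 × 10^5 cells/ml in RPMI-1640 with 10% FCS plus penicillin/streptomycin. Serial dilutions from a 100 mM DMSO stock were added. After 96 h at 37 °C in 5% CO2, viability was read by MTT. The 50% proliferation-inhibiting concentration (µM) was obtained by linear regression against untreated controls, which completed at least three rounds of multiplication. Values are means of three determinations.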

[13] = system: WIL2-NS; experiment: Cytotoxicity against human WIL2-NS cells after 96 hrs by MTT assay; format: functional; outline: as §2
[14] = system: CCRF-SB; experiment: Cytotoxicity against human CCRF-SB cells after 96 hrs by MTT assay; format: functional; outline: as §2
[15] = system: SK-MEL-28; experiment: Cytotoxicity against human SK-MEL-28 cells after 96 hrs by MTT assay; format: functional; details: SK-MEL-28, 96 h
Outline: (§3)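 Solid tumour lines were seeded at 1 × 10^5 cells/ml in line-specific media with 10% FCS and antibiotics. Serial dilutions from a 100 mM DMSO stock were added. After 96 h at 37 °C in 5% CO2, viability was read by MTT. The 50% growth-inhibiting concentration (µM) was obtained by linear regression versus untreated controls. Values are means of three independent determinations.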

[16] = system: MCF7; experiment: Cytotoxicity against human MCF7 cells after 96 hrs by MTT assay; format: functional; details: MCF7, 96 h; outline: as §3
[17] = system: SK-MES-1; experiment: Cytotoxicity against human SKMES1 cells after 96 hrs by MTT assay; format: functional; details: SK-MES-1, 96 h; outline: as §3
[18] = system: HepG2; experiment: Cytotoxicity against human HepG2 cells after 96 hrs by MTT assay; format: functional; details: HepG2, 96 h; outline: as §3
[19] = system: DU-145; experiment: Cytotoxicity against human DU145 cells after 96 hrs by MTT assay; format: functional; details: DU-145, 96 h; outline: as §3
[20] = system: Human immunodeficiency virus 1; experiment: Antiviral activity against HIV1 infected in human MT4 cells assessed as virus-induced cytopathogenicity after 4 days by MTT assay; format: functional, organism-based; details: Human immunodeficiency virus 1, MT4, 96 h

Compound `O=C(O)c1cn(C2CC2)c2cc(N3CCNCC3)c(F)cc2c1=O` [CIPROFLOXACIN] has an MIC [1] of 0.5 µg/mL (≈ 1.51 µM), an MIC [2] of 0.5 µg/mL (≈ 1.51 µM) and an MIC [3] of 0.5 µg/mL (≈ 1.51 µM). The MIC [4] was 0.5 µg/mL (≈ 1.51 µM), the MIC [5] was 0.5 µg/mL (≈ 1.51 µM) and the MIC [6] was less than 0.125 µg/mL. The MIC [7] was 0.5 µg/mL (≈ 1.51 µM), the MIC [8] was 4 µg/mL (≈ 12.1 µM) and the MIC [9] was 2 µg/mL (≈ 6.04 µM). It also gave an MIC [10] of 1 µg/mL (≈ 3.02 µM).
For `CC[C@@]1(O)C(=O)OCc2c1cc1n(c2=O)Cc2cc3ccccc3nc2-1` [CAMPTOTHECIN], the CC50 at 96 h [11] was 4 nM, the CC50 [12] was 3 nM and the CC50 [13] was 5 nM. For the same compound, the CC50 [14] was 4 nM, the CC50 [15] was 70 nM and the CC50 [16] was 80 nM. It also gave a CC50 [17] of 50 nM, a CC50 [18] of 40 nM and a CC50 [19] of 80 nM.
For `S=C(Nc1ccc(Cl)c(Cl)c1)Nc1nc[nH]n1`, the CC50 at 96 h [11] was 47000 nM and the EC50 [20] was greater than 47000 nM.
Compound `COc1ccc(NC(=S)Nc2nc[nH]n2)cc1` has a CC50 at 96 h [11] greater than 100000 nM and an EC50 [20] greater than 100000 nM.
For `O=C(NC(=S)Nc1nc[nH]n1)c1ccccc1`, the CC50 at 96 h [11] was greater than 100000 nM and the EC50 [20] was greater than 100000 nM.
